Drawing on ChEMBL document CHEMBL1124422, “Antitumor and antiviral activity of synthetic alpha- and beta-ribonucleosides of certain substituted pyrimido[5,4-d]pyrimidines: a new synthetic strategy for exocyclic aminonucleosides” (1989), this text covers Control, IC50 and Virus rating for 8 compounds.

The nature of experiment [1]: Effect on de novo purine biosynthesis when [14C]-formate was incorporated into WI-L2 cells at 50 uM with pre-incubation time of 8 h. Type of experiment: functional, Homo sapiens. A digest of the protocol: (§1)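 Cells were preincubated with drug at 37 °C, then labelled with [14C]formate. De novo purine synthesis was read as label incorporated into cellular and excreted purines (hot acid-soluble fraction).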

The species entered for experiment [2] is Homo sapiens. Briefly: Effect on de novo purine biosynthesis when [14C]-formate was incorporated into WI-L2 media at 50 uM with pre-incubation time of 8 h. Type of experiment: functional. A digest of the protocol: (§2)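 WI-L2 cells preincubated with drug at 37 °C before [14C]formate labeling. Read-out: [14C]formate incorporation into cellular and excreted purines (hot acid-soluble fraction). Cells grown in RPMI 1640 with 5% dialyzed fetal bovine serum, 20 mM NaHEPES pH 7.5, 2 mM glutamine, and kept in log phase between 0.5 and 12×10^5 cells/mL.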

Experiment [3] deals with WIL2. The experiment can be described thus: Inhibitory concentration of compound that inhibits tumor cell growth by 50% in Human B-lymphoblast (WI-L) cell line. Type of experiment: functional. Particulars: read-out: ID50 (the source's name). A digest of the protocol: (§3)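 Incubation was 3 days for L1210 and WI-L2 and 5 days for LoVo/L. MTT was added for 2 to 5 h and formazan was read by absorbance. ID50 is the concentration giving 50% of untreated control growth.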

The subject of experiment [4] is LoVo. Briefly: Inhibitory concentration of compound that inhibits tumor cell growth by 50% in Human colon carcinoma (LoVo/L) cell line. Type of experiment: functional. Particulars: read-out: ID50 (the source's name). A digest of the protocol: as §3
Experiment [5] deals with HeLa. Briefly: In vitro antiviral activity against Vaccinia virus (Elstree strain) cell line in HeLa cells. Type of experiment: functional, Homo sapiens.
In experiment [6] the test system is L1210. Briefly: Inhibitory concentration of compound that inhibits tumor cell growth by 50% in Murine leukemia (L1210) cell line. Type of experiment: functional. The following applies: Mus musculus, read-out: ID50 (the source's name). Summed up: as §3
Experiment [7] relates to Vero. The experiment can be described thus: In vitro antiviral activity against Parainfluenza 3 (C243 strain)cell line in Vero cells. Type of experiment: functional, Chlorocebus sabaeus.
Experiment [8] concerns Vero. The experiment can be described thus: In vitro antiviral activity against herpes simplex virus type 2 (MS strain) cell line in Vero cells. Type of experiment: functional, Chlorocebus sabaeus.
For experiment [9], the species on record is Homo sapiens. Briefly: Effect on de novo purine biosynthesis when [14C]formate was incorporated to WI-L2 media at 50 uM with preincubation time of 8 h. Type of experiment: functional. Summed up:
as §2

The nature of experiment [10]: Effect on de novo purine biosynthesis when [14C]formate was incorporated to WI-L2 cells at 50 uM with preincubation time of 8 h. Type of experiment: functional, Homo sapiens. A digest of the protocol: as §1
For experiment [11], the system named is Vero. Briefly: In vitro antiviral activity against Parainfluenza 3 (C243 strain) cell line in Vero cells. Type of experiment: functional, Chlorocebus sabaeus.
Experiment [12] is described as follows: Effect on de novo purine biosynthesis when [14C]formate was incorporated to WI-L2 cells at 0.25 uM with preincubation time of 8 h. Type of experiment: functional, Homo sapiens. A digest of the protocol: (§4)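 WI-L2 cells (or adenosine kinase-deficient mutant) kept in log phase in RPMI 1640 with 5% dialyzed FBS, 20 mM NaHEPES pH 7.5, 2 mM glutamine; preincubated with drug at 37 °C, then labeled with [14C]formate. De novo purine synthesis read as [14C]formate incorporation into cellular (hot acid-soluble) and excreted purines, scored as inhibition.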

Experiment [13] in a line: Effect on de novo purine biosynthesis when [14C]formate was incorporated to WI-L2 cells at 2.5 uM with preincubation time of 8 h. Type of experiment: functional, Homo sapiens. A digest of the protocol:
as §4

Experiment [14] is filed under the species Homo sapiens. The experiment can be described thus: Effect on de novo purine biosynthesis when [14C]formate was incorporated to WI-L2 media at 0.25 uM with preincubation time of 8 h. Type of experiment: functional. A digest of the protocol:
as §4

The species named for experiment [15] is Homo sapiens. The experiment can be described thus: Effect on de novo purine biosynthesis when [14C]formate was incorporated to WI-L2 media at 2.5 uM with preincubation time of 8 h. Type of experiment: functional. A digest of the protocol: as §4
The species entered for experiment [16] is Homo sapiens. The experiment can be described thus: Effect on de novo purine biosynthesis when [14C]-formate was incorporated to WI-L2 media at 0.25 uM with pre-incubation time of 8 h. Type of experiment: functional. Summed up:
as §4

The species named for experiment [17] is Homo sapiens. The experiment can be described thus: Effect on de novo purine biosynthesis when [14C]-formate was incorporated to WI-L2 media at 2.5 uM with pre-incubation time of 8 h. Type of experiment: functional. A digest of the protocol: as §4
The nature of experiment [18]: Effect on de novo purine biosynthesis when [14C]-formate was incorporated to WI-L2 cells at 25 uM with preincubation time of 4 h. Type of experiment: functional, Homo sapiens. Summed up: as §4
A short description of experiment [19]: Effect on de novo purine biosynthesis when [14C]formate was incorporated to fraction WI-L2 cells at 25 uM with preincubation time of 4 h. Type of experiment: functional, Homo sapiens. Summed up: as §4

On to `Nc1ncnc2c(NC3O[C@H](CO)[C@@H](O)[C@H]3O)nc(Cl)nc12` (some centres not stated), for which the Control in experiment [1] came to 16.4%; in experiment [2], 43.4%.
Take `Nc1ncnc2c(N[C@H]3O[C@H](CO)[C@@H](O)[C@H]3O)ncnc12`: the IC50 in [3] stood at 250 nM; in experiment [4] it was 1000 nM; in [6] it was 380 nM. Moreover, the figures for the Virus rating in [5], in experiment [7] and in experiment [8] were 1, 1.4 and 0.2, respectively.
On to `OC[C@H]1OC(Nc2ncnc3c(O)ncnc23)[C@H](O)[C@@H]1O` (some centres not stated), for which the Control in experiment [9] turned out to be 106%; in [10] it was 98.2%.
As for `Nc1ncnc2c(N[C@@H]3O[C@H](CO)[C@@H](O)[C@H]3O)ncnc12`, the IC50 in experiment [3] turned out to be 200 nM; in [4], 7000 nM; in experiment [6], 800 nM. For the same compound, the Virus rating is listed as 1.3 in experiment [5], 0.7 in [11] and 0.8 in [8]. Further, the Control in experiment [12] is 79.5%; in experiment [13], 29.9%; in experiment [14] it was 71.9%; in experiment [15], 54.6%.
`COc1ncnc2c(N[C@@H]3O[C@H](CO)[C@@H](O)[C@H]3O)ncnc12`: the IC50 in [3] turned out to be 60 nM; in experiment [4], 280 nM; in experiment [6], 40 nM. Moreover, the Virus rating in [5] is recorded as 1; in [7], 0.7; in experiment [8], 0.2. In addition, the Control in [12] was 41.9%; in [13] it was 2.7%; in experiment [16], 63%; in experiment [17], 41.8%; in experiment [18], 4.3%.
Take `COc1ncnc2c(N[C@H]3O[C@H](CO)[C@@H](O)[C@H]3O)ncnc12`: the values for the IC50 in experiment [3], in [4] and in experiment [6] were 2500 nM, 18700 nM and 2900 nM, respectively. Further, the Virus rating in [5] is listed as 0.9; in experiment [7], 0.7; in experiment [8], 0.1. The compound also registered a Control in experiment [19] of 98.2%.
Regarding `Nc1nc(NC2O[C@H](CO)[C@@H](O)[C@H]2O)c2ncnc(N)c2n1` (some centres not stated), the Control stood at 91.2% in experiment [13] and 89.8% in experiment [14].
Turning to `CN(C)c1ncnc2c(NC3O[C@H](CO)[C@@H](O)[C@H]3O)ncnc12` (some centres not stated), the Control came to 85.8% in [9] and 50.7% in experiment [10].
